This is an account of results in the array DNA melting data of Ke et al. (doi:10.1101/2024.01.08.574731).

Data set [1] is described as follows: melting temperature; fluorescence melt of hairpins on a sequencing array, two-state fit, raised by 9.35 °C to match UV melts. As to conditions: sodium 0.088 M. A digest of the protocol: (§1)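 With Cy3 and quencher oligos annealed, library hairpins on a sequenced MiSeq flow cell were imaged for Cy3 fluorescence in 50 mM Na-HEPES pH 8.0, 25 mM NaCl, in 2.5 °C steps up to 60 °C. Melting temperature and folding enthalpy were derived from bootstrapped two-state fits of signals normalised to pre-quench Cy3 and to control constructs. Four replicates were combined by inverse variance, with fitted temperatures raised by 9.35 °C to match UV melts.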

The nature of data set [2]: folding enthalpy; higher = less favourable; fluorescence melt of hairpins on a sequencing array, two-state fit. The note with it: sodium 0.088 M. A digest of the protocol: as §1

For GTCACGGGAAACTGTGGC (.(((.(....).))).), the Tm in data set [1] amounted to 44.4 °C. In addition, the folding enthalpy in data set [2] is -31.9 kcal/mol.
For GTCACTGCGAAAGCAGAC (((..(((....)))))), in that order: 28.5 °C and -7.51 kcal/mol.
In the same order, the values of GTCACTGGAAACAGTAAC ((.((((....)))).)) are 31.3 °C and -15.6 kcal/mol.
Regarding GTCAGAACGAAAGTTGAC (((..(((....)))))), the Tm in data set [1] turned out to be 36.9 °C. Further, the folding enthalpy in data set [2] is -21.5 kcal/mol.
In the case of GTCAGAGAAATCTGAC ((((((....)))))), the Tm in data set [1] is 51.2 °C. Besides, the folding enthalpy in data set [2] is -37.3 kcal/mol.
In the case of GTCAGCCGAAAGGCGGAC (((.(((....))).))), the Tm in data set [1] amounted to 68 °C. In data set [2], the folding enthalpy is -33.1 kcal/mol.
In the same order, the values of GTCAGCGAAAGCTAGAC ((((((....))).))) are 50.7 °C and -22.8 kcal/mol.
For the sequence GTCAGCGAAAGCTCCGAC ((((((....)))..))), the Tm in data set [1] was determined as 28.9 °C. Besides, in data set [2], the folding enthalpy is -13.5 kcal/mol.
For the sequence GTCAGCGAAAGCTCGGAC ((((((....)))..))), the Tm in data set [1] is 37.3 °C. Also, the folding enthalpy in data set [2] is -12.4 kcal/mol.
In the same order, the values of GTCAGCGAAAGCTGCGAC ((((((....)))..))) are 55.2 °C and -11.8 kcal/mol.
For GTCAGCGAAAGCTTGGAC ((((((....)))..))), in that order: 38.2 °C and -13.9 kcal/mol.
In the case of GTCAGGAAACTGAC (((((....))))), the Tm in data set [1] was 53.6 °C. The folding enthalpy in data set [2] was -25.6 kcal/mol.
In the case of GTCAGGCGAAAGCCAGAC (((.(((....))).))), in data set [1], the Tm was 59.8 °C. Besides, the folding enthalpy in data set [2] was -23.4 kcal/mol.
In the same order, the values of GTCAGGCGAAAGCCGAC (((.(((....)))))) are 60.6 °C and -16.5 kcal/mol.
For GTCAGGGGAAACCCCGAC (((.(((....))).))), in that order: 50.2 °C and -24.8 kcal/mol.
For GTCAGGGGAAACCTTGGC (.((.((....)).)).), in that order: 32.7 °C and -17.3 kcal/mol.
For GTCATACGAAAGTAGGAC (((.(((....))).))), the Tm in data set [1] was 53.9 °C. For the same sequence, in data set [2], the folding enthalpy was -29.3 kcal/mol.
In the same order, the values of GTCATAGGAAACCATGAC (((((.(....).))))) are 38.5 °C and -27.6 kcal/mol.
For GTCATCACGAAAGTGGAC (((..(((....)))))), in that order: 35.3 °C and -12.7 kcal/mol.
In the same order, the values of GTCATCCCGAAAGGGGAC (((..(((....)))))) are 37.8 °C and -14.1 kcal/mol.
On to GTCATCCGAAAGGAGAC (((.(((....)))))), for which the Tm in data set [1] was found to be 45.2 °C. Besides, the folding enthalpy in data set [2] was -20.1 kcal/mol.
For GTCATCGAAAGATCGAC ((((((....))).))), in that order: 35.7 °C and -22.1 kcal/mol.
In the same order, the values of GTCATCGAAAGATGCGAC ((((((....)))..))) are 46.1 °C and -19.8 kcal/mol.
Turning to GTCATCGGAAACGATGGC (.(((((....))))).), the Tm in data set [1] came to 56.2 °C. In addition, the folding enthalpy in data set [2] was -28.1 kcal/mol.
For the sequence GTCATCGGAAACGGTGAC ((((.((....)).)))), in data set [1], the Tm was 55 °C. The folding enthalpy in data set [2] was -38.1 kcal/mol.
Take GTCATGCGAAAGCAGGAC (((.(((....))).))): the Tm in data set [1] was 67.7 °C. Also, the folding enthalpy in data set [2] is -32.2 kcal/mol.
Regarding GTCATGGGAAACCATGAC (((((((....))))))), in data set [1], the Tm came to 60.7 °C. Moreover, the folding enthalpy in data set [2] was -44.5 kcal/mol.
In the case of GTCATTCGAAAGAACGAC (((.(((....))).))), in data set [1], the Tm is 41.1 °C. The folding enthalpy in data set [2] is -31 kcal/mol.
In the same order, the values of GTCATTGGAAACAACGAC (((.(((....))).))) are 35.5 °C and -20.9 kcal/mol.
In the same order, the values of GTCATTGGAAACAGTGAC ((((.((....)).)))) are 43.9 °C and -33.7 kcal/mol.
GTCCAAGGAAACTTGGAC (((((((....))))))): the Tm in data set [1] worked out at 61.6 °C. The folding enthalpy in data set [2] is -41.8 kcal/mol.
For GTCCAAGGAAACTTGGGC (.(((((....))))).), in that order: 51.1 °C and -46.6 kcal/mol.
As to GTCCACGAAAGTGACGAC ((((((....)))..))), in data set [1], the Tm worked out at 43.9 °C. Further, the folding enthalpy in data set [2] is -20.4 kcal/mol.
For GTCCACGAAAGTGCTGAC ((((((....)))..))), in that order: 33.9 °C and -14.7 kcal/mol.
For the sequence GTCCACGAAAGTGGTGAC ((((((....)))..))), in data set [1], the Tm is 38.2 °C. For the same sequence, the folding enthalpy in data set [2] was -9.78 kcal/mol.
Take GTCCACGAAAGTGTGGAC ((((((....)))..))): the Tm in data set [1] worked out at 55.8 °C. In addition, the folding enthalpy in data set [2] was -27.1 kcal/mol.
